pEC50: −log10 of the molar value. Values after ≈ are worked out from the molar mass of the structure shown.
Key:
MT4 = experiment: Cytotoxicity against human MT4 cells assessed as reduction in cell viability incubated for 3 to 6 days by MTS assay; format: cell-based; details: time 3-6 day
Outline: (§1)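 CRFK or MT4 cells were exposed to serial compound dilutions alongside the antiviral assays for 3–6 days at 37 °C.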

[1] = test system: Vesicular stomatitis virus; experiment: Antiviral activity against Vesicular stomatitis virus infected in human HeLa cells assessed as reduction in virus-induced cytopathic effect incubated for 3 to 6 days by light microscopic analysis; format: functional, organism-based
Outline: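 CPE reduction assay: virus and serial compound dilutions added together to subconfluent HeLa (vesicular stomatitis, Coxsackie B4, respiratory syncytial) or Vero (Coxsackie B4, Sindbis, Punta Toro) cultures. Incubated 3–6 days at 37 °C. Mean ± SEM of three independent tests.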

Vaccinia virus = experiment: Antiviral activity against Vaccinia virus infected in human HEL cells assessed as reduction in virus-induced cytopathic effect incubated for 3 to 6 days by light microscopic analysis; format: functional, organism-based; details: Orthopoxvirus vaccinia
Influenza B virus = experiment: Antiviral activity against influenza B virus infected in dog MDCK cells assessed as reduction in virus-induced cytopathic effect incubated for 3 to 6 days by light microscopic analysis; format: functional, organism-based
Outline: (§2)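 MDCK cells, subconfluent, received influenza A or B virus together with serial compound dilutions. Incubated 3–6 days at 35 °C.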

[2] = test system: Respiratory syncytial virus; experiment: Antiviral activity against Respiratory syncytial virus infected in human HeLa cells assessed as reduction in virus-induced cytopathic effect incubated for 3 to 6 days by light microscopic analysis; format: functional, organism-based
Outline: (§3)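 CPE reduction assay: virus and serial compound dilutions added together to subconfluent HeLa (vesicular stomatitis, Coxsackie B4, respiratory syncytial) or Vero (Coxsackie B4, Sindbis, Punta Toro) cultures. Incubated 3–6 days at 37 °C. […] Mean ± SEM of three independent tests.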

Human alphaherpesvirus 1 = experiment: Antiviral activity against Herpes simplex virus 1 infected in human HEL cells assessed as reduction in virus-induced cytopathic effect incubated for 3 to 6 days by light microscopic analysis; format: functional, cell-based; details: Human alphaherpesvirus 1, HEL
[3] = test system: Human immunodeficiency virus 2; experiment: Antiviral activity against Human immunodeficiency virus 2 infected in human MT4 cells assessed as reduction in virus-induced cytopathic effect incubated for 3 to 6 days by light microscopic analysis; format: functional, organism-based; details: Human immunodeficiency virus 2, MT4
Feline coronavirus = experiment: Antiviral activity against Feline coronavirus infected in cat CRFK cells assessed as reduction in virus-induced cytopathic effect incubated for 3 to 6 days by light microscopic analysis; format: functional, organism-based; details: Alphacoronavirus 1, CRFK
[4] = test system: Human immunodeficiency virus 1; experiment: Antiviral activity against Human immunodeficiency virus 1 infected in human MT4 cells assessed as reduction in virus-induced cytopathic effect incubated for 3 to 6 days by light microscopic analysis; format: functional, organism-based; details: Human immunodeficiency virus 1, MT4
Coxsackievirus B4 [5] = experiment: Antiviral activity against Human coxsackievirus B4 infected in African green monkey Vero cells assessed as reduction in virus-induced cytopathic effect incubated for 3 to 6 days by light microscopic analysis; format: functional, organism-based; details: Enterovirus B; outline: as §3
[6] = test system: Mammalian orthoreovirus 1; experiment: Antiviral activity against Mammalian orthoreovirus 1 infected in African green monkey Vero cells assessed as reduction in virus-induced cytopathic effect incubated for 3 to 6 days by light microscopic analysis; format: functional, organism-based; details: Mammalian orthoreovirus 1, Vero
[7] = Cytotoxicity against African green monkey Vero cells assessed as changes in cell morphology incubated for 3 to 6 days by light microscopy; format: cell-based; details: chlorocebus sabaeus, time 3-6 day
Outline: (§4)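 Uninfected subconfluent cells (Vero or HeLa, as named) exposed to serial compound dilutions in parallel with the CPE assays, 37 °C, 3–6 days. Cell morphology examined by light microscopy; MCC = minimal concentration causing microscopically detectable changes in morphology.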

Felid alphaherpesvirus 1 = experiment: Antiviral activity against Feline herpesvirus infected in cat CRFK cells assessed as reduction in virus-induced cytopathic effect incubated for 3 to 6 days by light microscopic analysis; format: functional, organism-based; details: Felid alphaherpesvirus 1, CRFK
Coxsackievirus B4 [8] = experiment: Antiviral activity against Human coxsackievirus B4 infected in human HeLa cells assessed as reduction in virus-induced cytopathic effect incubated for 3 to 6 days by light microscopic analysis; format: functional, organism-based; details: Enterovirus B; outline: as §3
[9] = Cytotoxicity against cat CRFK cells assessed as reduction in cell viability incubated for 3 to 6 days by MTS assay; format: cell-based, Felis catus; details: crfk, time 3-6 day; outline: as §1
[10] = Cytotoxicity against human HEL cells assessed as changes in cell morphology incubated for 3 to 6 days by light microscopy; format: cell-based; details: time 3-6 day
Outline: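 Human embryonic lung fibroblasts incubated with serial compound dilutions alongside the antiviral assays, 37 °C, 3–6 days. Morphology inspected by light microscopy; minimal cytotoxic concentration taken as lowest concentration giving minimal morphological change.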

Influenza A virus = experiment: Antiviral activity against influenza A virus infected in dog MDCK cells assessed as reduction in virus-induced cytopathic effect incubated for 3 to 6 days by light microscopic analysis; format: functional, organism-based; details: for EC50: Influenza A virus, MDCK; outline: as §2
Sindbis virus = experiment: Antiviral activity against Sindbis virus infected in African green monkey Vero cells assessed as reduction in virus-induced cytopathic effect incubated for 3 to 6 days by light microscopic analysis; format: functional, organism-based; outline: as §3
Punta Toro virus = experiment: Antiviral activity against Punta Toro virus infected in African green monkey Vero cells assessed as reduction in virus-induced cytopathic effect incubated for 3 to 6 days by light microscopic analysis; format: functional, organism-based; outline: as §3
Human alphaherpesvirus 2 = experiment: Antiviral activity against Herpes simplex virus 2 infected in human HEL cells assessed as reduction in virus-induced cytopathic effect incubated for 3 to 6 days by light microscopic analysis; format: functional, cell-based; details: Human alphaherpesvirus 2, HEL
Human respirovirus 3 = experiment: Antiviral activity against Human parainfluenza virus 3 infected in African green monkey Vero cells assessed as reduction in virus-induced cytopathic effect incubated for 3 to 6 days by light microscopic analysis; format: functional, organism-based; details: Human respirovirus 3, Vero
[11] = Cytotoxicity against human HeLa cells assessed as changes in cell morphology incubated for 3 to 6 days by light microscopic analysis; format: cell-based; details: time 3-6 day; outline: as §4
[12] = Cytotoxicity against dog MDCK cells assessed as changes in cell morphology incubated for 3 to 6 days by light microscopy; format: cell-based, Canis lupus familiaris; details: time 3-6 day

SMILES	CC50 (MT4)	EC50 [1]	EC50 (Vaccinia virus)	EC50 (Influenza B virus)	EC50 [2]	EC50 (Human alphaherpesvirus 1)	EC50 [3]	EC50 (Feline coronavirus)	EC50 [4]	EC50 (Coxsackievirus B4 [5])	EC50 [6]	MCC [7]	EC50 (Felid alphaherpesvirus 1)	EC50 (Coxsackievirus B4 [8])	CC50 [9]	MCC [10]	EC50 (Influenza A virus)	EC50 (Sindbis virus)	EC50 (Punta Toro virus)	EC50 (Human respirovirus 3)	pEC50 [2]	pEC50 (Coxsackievirus B4 [5])	pEC50 [6]	pEC50 (Coxsackievirus B4 [8])	pEC50 (Human respirovirus 3)	further results
O=C(N/N=C1\SCC(=O)N1CCc1ccccc1)c1[nH]c2ccc(F)cc2c1-c1ccccc1	>= 108 ug ml-1	> 100 µg/mL	> 100 µg/mL	> 100 µg/mL	> 100 µg/mL	> 100 µg/mL	> 100 µg/mL	> 100 µg/mL	> 100 µg/mL	> 100 µg/mL	> 100 µg/mL	10 µg/mL	> 100 µg/mL	> 100 µg/mL	17 µg/mL (≈ 36 µM)	> 10 µg/mL	> 100 µg/mL	> 100 µg/mL	> 100 µg/mL	> 100 µg/mL	–	–	–	–	–	EC50 (Human alphaherpesvirus 2): > 100 µg/mL
O=C(NNC(=S)NCc1ccccc1)c1[nH]c2ccc(F)cc2c1-c1ccccc1	11 µg/mL (≈ 26.3 µM)	> 100 µg/mL	> 100 µg/mL	> 100 µg/mL	> 100 µg/mL	> 100 µg/mL	> 100 µg/mL	> 100 µg/mL	> 100 µg/mL	> 100 µg/mL	> 100 µg/mL	10 µg/mL	> 100 µg/mL	> 100 µg/mL	1.9 µg/mL (≈ 4.54 µM)	> 10 µg/mL	> 100 µg/mL	> 100 µg/mL	> 100 µg/mL	> 100 µg/mL	–	–	–	–	–	EC50 (Human alphaherpesvirus 2): > 100 µg/mL; MCC [11]: 4 µg/mL
CCN1C(=O)CS/C1=N\NC(=O)c1[nH]c2ccc(F)cc2c1-c1ccccc1	> 125 µg/mL	> 100 µg/mL	> 100 µg/mL	> 100 µg/mL	> 100 µg/mL	> 100 µg/mL	> 100 µg/mL	> 100 µg/mL	> 100 µg/mL	> 100 µg/mL	> 100 µg/mL	20 µg/mL	> 100 µg/mL	> 100 µg/mL	> 100 µg/mL	> 100 µg/mL	> 100 µg/mL	> 100 µg/mL	> 100 µg/mL	> 100 µg/mL	–	–	–	–	–	EC50 (Human alphaherpesvirus 2): > 100 µg/mL
O=C(NNC(=S)NCCc1ccccc1)c1[nH]c2ccc(F)cc2c1-c1ccccc1	11 µg/mL (≈ 25.4 µM)	> 100 µg/mL	> 100 µg/mL	> 100 µg/mL	> 100 µg/mL	> 100 µg/mL	> 100 µg/mL	> 100 µg/mL	> 100 µg/mL	> 100 µg/mL	> 100 µg/mL	10 µg/mL	> 100 µg/mL	> 100 µg/mL	1.9 µg/mL (≈ 4.39 µM)	10 µg/mL	> 100 µg/mL	> 100 µg/mL	> 100 µg/mL	> 100 µg/mL	–	–	–	–	–	MCC [12]: 2 µg/mL; EC50 (Human alphaherpesvirus 2): > 100 µg/mL; MCC [11]: 4 µg/mL
CN1C(=O)CS/C1=N\NC(=O)c1[nH]c2ccc(F)cc2c1-c1ccccc1	> 125 µg/mL	> 100 µg/mL	> 100 µg/mL	> 100 µg/mL	> 100 µg/mL	> 100 µg/mL	> 100 µg/mL	> 100 µg/mL	> 100 µg/mL	> 100 µg/mL	> 100 µg/mL	20 µg/mL	> 100 µg/mL	> 100 µg/mL	> 100 µg/mL	> 100 µg/mL	> 100 µg/mL	> 100 µg/mL	> 100 µg/mL	> 100 µg/mL	–	–	–	–	–	EC50 (Human alphaherpesvirus 2): > 100 µg/mL
O=C(N/N=C1\SCC(=O)N1Cc1ccccc1)c1[nH]c2ccc(F)cc2c1-c1ccccc1	38 µg/mL (≈ 82.9 µM)	> 100 µg/mL	> 100 µg/mL	> 100 µg/mL	> 100 µg/mL	> 100 µg/mL	> 100 µg/mL	> 100 µg/mL	> 100 µg/mL	> 100 µg/mL	> 100 µg/mL	≥ 10 µg/mL	> 100 µg/mL	> 100 µg/mL	> 100 µg/mL	> 10 µg/mL	> 100 µg/mL	> 100 µg/mL	> 100 µg/mL	> 100 µg/mL	–	–	–	–	–	EC50 (Human alphaherpesvirus 2): > 100 µg/mL
CCCCNC(=S)NNC(=O)c1[nH]c2ccc(F)cc2c1-c1ccccc1	11 µg/mL (≈ 28.6 µM)	> 100 µg/mL	> 100 µg/mL	> 100 µg/mL	> 100 µg/mL	> 100 µg/mL	> 100 µg/mL	> 100 µg/mL	> 100 µg/mL	> 100 µg/mL	> 100 µg/mL	10 µg/mL	> 100 µg/mL	> 100 µg/mL	1.4 µg/mL (≈ 3.64 µM)	> 10 µg/mL	> 100 µg/mL	> 100 µg/mL	> 100 µg/mL	> 100 µg/mL	–	–	–	–	–	MCC [12]: 10 µg/mL; EC50 (Human alphaherpesvirus 2): > 100 µg/mL; MCC [11]: 4 µg/mL
NC(=O)c1ncn([C@@H]2O[C@H](CO)[C@@H](O)[C@H]2O)n1 [RIBAVIRIN]	–	–	–	–	–	–	–	–	–	–	–	> 250 µM	–	–	–	> 250 µM	–	–	–	–	4.82	< 3.60	< 3.60	4.21	< 3.60	pEC50 (Influenza A virus; mdck): 5.05; MCC [11]: > 250 µM
